Common to all, as to format: functional
Assay [1] deals with Staphylococcus aureus. Nature of the assay: Antimicrobial activity against Staphylococcus aureus […] after 16 to 18 hrs by serial dilution method. In short, it runs like this:
(§1)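 Tube broth dilution: serial drug dilutions in Mueller Hinton broth, pH adjusted to 5.0 with phosphate buffer. A standardized bacterial suspension was inoculated and incubated 16-18 h at 37 °C. MIC was read as the lowest drug concentration with no visible growth. Ciprofloxacin served as the reference.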

Assay [2] concerns Escherichia coli. Nature of the assay: Antimicrobial activity against Escherichia coli […] after 16 to 18 hrs by serial dilution method. The method in brief: as §1
Assay [3] has as its system Pseudomonas aeruginosa. Nature of the assay: Antimicrobial activity against Pseudomonas aeruginosa ATTC 27853 after 16 to 18 hrs by serial dilution method. In short, it runs like this: as §1
In assay [4] the test system is Klebsiella pneumoniae. Briefly: Antimicrobial activity against Klebsiella pneumoniae after 16 to 18 hrs by serial dilution method. The method in brief:
as §1

Assay [5] relates to Staphylococcus aureus. Briefly: Antimicrobial activity against Staphylococcus aureus […] at MIC after 3 to 4 days by disc diffusion method.
The test system of assay [6] is Escherichia coli. Briefly: Antimicrobial activity against Escherichia coli […] at MIC after 3 to 4 days by disc diffusion method.
In assay [7] the test system is Pseudomonas aeruginosa. Briefly: Antimicrobial activity against Pseudomonas aeruginosa ATTC 27853 at MIC after 3 to 4 days by disc diffusion method. In general terms: In agar diffusion tests the substance spreads into inoculated agar from a disc or well.
Assay [8] concerns Klebsiella pneumoniae. Nature of the assay: Antimicrobial activity against Klebsiella pneumoniae at MIC after 3 to 4 days by disc diffusion method.
Assay [9] deals with Mycobacterium tuberculosis. Nature of the assay: Antitubercular activity against Mycobacterium tuberculosis H37Rv after 24 hrs by broth microdilution method. The method in brief: (§2)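 M. tuberculosis H37Rv grown in Middlebrook 7H9 with 10% OADC, diluted to McFarland 1, 50 µl added to 150 µl fresh medium. Compounds from 2 mg/mL DMF stocks tested at 1, 10 and 100 µg/mL; DMF-only controls. 7 days at 37 °C, then 0.01% resazurin added with 24 h further incubation. MIC = lowest concentration preventing blue-to-pink change.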

In assay [10] the test system is Mycobacterium tuberculosis. Nature of the assay: Antitubercular activity against Mycobacterium tuberculosis H37Rv at MIC after 24 hrs by broth microdilution method. The method in brief: as §2
Background: Broth dilution looks for growth in wells or tubes with falling amounts of substance.

In brackets after ≈: the same amount, converted by molar mass. Bounds are passed on as bounds.

A word on the MIC: it is the least concentration at which growth counts as inhibited. Higher therefore signals weaker potency.

With `Fc1cccc(-c2nc3ccccc3c3oc(NCc4ccccc4)nc23)c1`, the MIC stood at 6.25 µg/mL (≈ 16.9 µM) in [1]; 6.25 µg/mL (≈ 16.9 µM) in assay [2]; 6.25 µg/mL (≈ 16.9 µM) in [3]; 6.25 µg/mL (≈ 16.9 µM) in assay [4]; 1 µg/mL (≈ 2.71 µM) in assay [9]. The “diameter of the inhibition zone (DIZ)” value in [5] is 22 mm; in [6], 23 mm; in assay [7], 19 mm; in [8], 18 mm. The “inhibition (INH)” value in [10] is 99%.
`CCCCCNc1nc2c(-c3cccc(F)c3)nc3ccccc3c2o1`: the MIC in assay [1] turned out to be 12.5 µg/mL (≈ 35.8 µM); in [2], 6.25 µg/mL (≈ 17.9 µM); in [3], 12.5 µg/mL (≈ 35.8 µM); in [4] it was 12.5 µg/mL (≈ 35.8 µM); in [9], 10 µg/mL (≈ 28.6 µM). In addition, the “diameter of the inhibition zone (DIZ)” value in assay [5] was 11 mm; in [6] it was 24 mm; in assay [7], 14 mm; in assay [8] it was 12 mm. Besides, in assay [10], the “inhibition (INH)” value amounted to 95%.
On to `Fc1ccc(Nc2nc3c(-c4cccc(F)c4)nc4ccccc4c3o2)cc1`, for which the MIC came out at 6.25 µg/mL (≈ 16.7 µM) in assay [1]; 6.25 µg/mL (≈ 16.7 µM) in [2]; 6.25 µg/mL (≈ 16.7 µM) in assay [3]; 6.25 µg/mL (≈ 16.7 µM) in assay [4]; 1 µg/mL (≈ 2.68 µM) in [9]. The “diameter of the inhibition zone (DIZ)” value in assay [5] turned out to be 22 mm; in [6] it was 25 mm; in assay [7], 25 mm; in assay [8], 19 mm. For the same molecule, in assay [10], the “inhibition (INH)” value was 99%.
As to `Fc1cccc(-c2nc3ccccc3c3oc(NCCc4ccccc4)nc23)c1`, the minimal inhibitory concentration (MIC) in assay [1] was 50 µg/mL (≈ 130 µM); in assay [2], 50 µg/mL (≈ 130 µM); in assay [3], 50 µg/mL (≈ 130 µM); in [4], 50 µg/mL (≈ 130 µM); in assay [9], above 100 µg/mL. Moreover, the “diameter of the inhibition zone (DIZ)” value in [5], in [6], in assay [7] and in assay [8] was below 10 mm in each case. For the same molecule, in assay [10], the “inhibition (INH)” value came to 0%.
Consider `COc1ccccc1Nc1nc2c(-c3ccc(F)cc3)nc3ccccc3c2o1`, for which the MIC amounted to 6.25 µg/mL (≈ 16.2 µM) in [1]; 6.25 µg/mL (≈ 16.2 µM) in assay [2]; 6.25 µg/mL (≈ 16.2 µM) in assay [3]; 6.25 µg/mL (≈ 16.2 µM) in assay [4]; 1 µg/mL (≈ 2.59 µM) in assay [9]. In addition, the “diameter of the inhibition zone (DIZ)” value in assay [5] is recorded as 22 mm; in assay [6] it was 27 mm; in assay [7], 19 mm; in [8] it was 23 mm. The “inhibition (INH)” value in [10] came out at 99%.
Take `Fc1ccc(-c2nc3ccccc3c3oc(NCc4ccccc4)nc23)cc1`: the MIC was determined as 6.25 µg/mL (≈ 16.9 µM) in assay [1]; 6.25 µg/mL (≈ 16.9 µM) in assay [2]; 6.25 µg/mL (≈ 16.9 µM) in [3]; 6.25 µg/mL (≈ 16.9 µM) in assay [4]; 10 µg/mL (≈ 27.1 µM) in assay [9]. For the same molecule, the “diameter of the inhibition zone (DIZ)” value in assay [5] was found to be 21 mm; in [6], 24 mm; in assay [7], 24 mm; in assay [8], 19 mm. Moreover, in [10], the “inhibition (INH)” value worked out at 95%.
Consider `CCCCCNc1nc2c(-c3ccc(F)cc3)nc3ccccc3c2o1`, for which the MIC in assay [1] is 50 µg/mL (≈ 143 µM); in [2] it was 50 µg/mL (≈ 143 µM); in assay [3] it was 50 µg/mL (≈ 143 µM); in assay [4] it was 50 µg/mL (≈ 143 µM); in assay [9], above 100 µg/mL. In addition, the “diameter of the inhibition zone (DIZ)” value in [5], in assay [6], in assay [7] and in [8] was below 10 mm in each case. The “inhibition (INH)” value in assay [10] is on record as 0%.
Regarding `Fc1ccc(-c2nc3ccccc3c3oc(Nc4cccc(Cl)c4)nc23)cc1`, the MIC turned out to be 6.25 µg/mL (≈ 16 µM) in assay [1]; 6.25 µg/mL (≈ 16 µM) in assay [2]; 6.25 µg/mL (≈ 16 µM) in [3]; 6.25 µg/mL (≈ 16 µM) in [4]; 1 µg/mL (≈ 2.57 µM) in assay [9]. For the same molecule, the “diameter of the inhibition zone (DIZ)” value in [5] is 22 mm; in assay [6] it was 26 mm; in assay [7], 24 mm; in assay [8] it was 21 mm. Besides, the “inhibition (INH)” value in assay [10] amounted to 99%.
`Cc1cc(C)cc(Nc2nc3c(-c4ccc(F)cc4)nc4ccccc4c3o2)c1`: the MIC in [1] came out at 12.5 µg/mL (≈ 32.6 µM); in assay [2] it was 6.25 µg/mL (≈ 16.3 µM); in assay [3], 12.5 µg/mL (≈ 32.6 µM); in assay [4] it was 12.5 µg/mL (≈ 32.6 µM); in assay [9], 10 µg/mL (≈ 26.1 µM). For the same molecule, the “diameter of the inhibition zone (DIZ)” value in assay [5] amounted to 11 mm; in [6], 24 mm; in [7] it was 14 mm; in [8] it was 12 mm. Besides, in [10], the “inhibition (INH)” value worked out at 95%.
On to `Fc1ccc(Nc2nc3c(-c4ccc(F)cc4)nc4ccccc4c3o2)cc1`, for which the MIC in assay [1] amounted to 6.25 µg/mL (≈ 16.7 µM); in assay [2], 6.25 µg/mL (≈ 16.7 µM); in [3], 6.25 µg/mL (≈ 16.7 µM); in [4], 6.25 µg/mL (≈ 16.7 µM); in assay [9], 1 µg/mL (≈ 2.68 µM). Besides, the “diameter of the inhibition zone (DIZ)” value in assay [5] worked out at 20 mm; in assay [6], 28 mm; in assay [7], 22 mm; in assay [8] it was 20 mm. Also, in assay [10], the “inhibition (INH)” value was 99%.
As to `Fc1cccc(-c2nc3ccccc3c3oc(Nc4ccccc4)nc23)c1`, the MIC in [1] worked out at 6.25 µg/mL (≈ 17.6 µM); in assay [2], 6.25 µg/mL (≈ 17.6 µM); in [3], 6.25 µg/mL (≈ 17.6 µM); in assay [4] it was 6.25 µg/mL (≈ 17.6 µM); in assay [9] it was 10 µg/mL (≈ 28.1 µM). The “diameter of the inhibition zone (DIZ)” value is given as 20 mm in assay [5], 26 mm in assay [6], 22 mm in [7] and 20 mm in assay [8]. In [10], the “inhibition (INH)” value is listed as 95%.
For `N#Cc1cccc(Nc2nc3c(-c4cccc(F)c4)nc4ccccc4c3o2)c1`, the MIC in [1] is 12.5 µg/mL (≈ 32.9 µM); in assay [2], 12.5 µg/mL (≈ 32.9 µM); in assay [3], 12.5 µg/mL (≈ 32.9 µM); in assay [4], 12.5 µg/mL (≈ 32.9 µM); in assay [9] it was above 100 µg/mL. Further, the “diameter of the inhibition zone (DIZ)” value in [5] was found to be 11 mm; in [6], 16 mm; in assay [7], 14 mm; in [8] it was 12 mm. Moreover, the “inhibition (INH)” value in assay [10] turned out to be 0%.

The record behind these values is ChEMBL document CHEMBL1154853, “New 1,3-oxazolo[4,5-c]quinoline derivatives: synthesis and evaluation of antibacterial and antituberculosis properties” (2010).
